Test results taken from ChEMBL document CHEMBL5303300, “EUbOPEN Chemogenomics Library - Multiplex” (2023).
Values joined by “and” are separate entries in the source; they are usually repeats but may differ in a detail not shown here. Equal values may be shown once.

Test system: HEK-293T
Assay: Multiplex assay against HEK293T
Format: toxicity, cell-based
Conditions: human, number of replicates 2
In short: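 Live cells were stained at seeding with Hoechst33342, BioTracker Green Microtubule Cytoskeleton Dye, MitoTracker Red and Annexin V Alexa Fluor 680, then imaged on a CQ1 microscope at 37°C and 5% CO2 after compound addition. CellPathfinder machine-learning gating split cells into Hoechst high-intensity objects or normal cells. Normal cells were split into healthy, pyknosed or fragmented nuclei, and pyknosed cells into mitotic or apoptotic. Tubulin, mitochondrial-mass and membrane-permeability phenotypes are per cents of healthy-nucleus cells.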

[1] = 12 h, 1 µM, compound concentration 1 uM
[2] = 12 h, 10 µM, compound concentration 10 uM
[3] = 24 h, 1 µM, compound concentration 1 uM
[4] = 24 h, 10 µM, compound concentration 10 uM
[5] = 48 h, 1 µM, compound concentration 1 uM
[6] = 48 h, 10 µM, compound concentration 10 uM

Cn1cc(-c2ccc(-c3cncc(Cl)c3N3CCC4(CCNC4=O)CC3)cc2)cn1
Population Apoptotic (%) [1]: 62% and 39%
Population Fragmented Nuclei (%) [1]: 2% and 4%
Population Healthy Nuclei (%) [1]: 90% and 84%
Population Hoechst High Intensity Objects (%) [1]: 6% and 5%
Population Membrane Permeable-Phenotype (%) [1]: 5% and 4%
Population Mitochondria Different-Phenotype (%) [1]: 14% and 18%
Population Mitotic Cells (%) [1]: 37% and 60%
Population Normal (%) [1]: 93% and 94%
Population Pyknosed Nuclei (%) [1]: 6% and 11%
Population Tubulin-Different-Phenotype (%) [1]: 58% and 67%
Total Cell Count [1]: 574 and 615
Population Apoptotic (%) [2]: 41% and 49%
Population Fragmented Nuclei (%) [2]: 2% and 3%
Population Healthy Nuclei (%) [2]: 87% and 86%
Population Hoechst High Intensity Objects (%) [2]: 7%
Population Membrane Permeable-Phenotype (%) [2]: 5% and 6%
Population Mitochondria Different-Phenotype (%) [2]: 40% and 35%
Population Mitotic Cells (%) [2]: 58% and 50%
Population Normal (%) [2]: 92%
Population Pyknosed Nuclei (%) [2]: 10%
Population Tubulin-Different-Phenotype (%) [2]: 98% and 95%
Total Cell Count [2]: 600 and 554
Population Apoptotic (%) [3]: 36% and 51%
Population Fragmented Nuclei (%) [3]: 6% and 9%
Population Healthy Nuclei (%) [3]: 86% and 85%
Population Hoechst High Intensity Objects (%) [3]: 9% and 10%
Population Membrane Permeable-Phenotype (%) [3]: 3%
Population Mitochondria Different-Phenotype (%) [3]: 8% and 7%
Population Mitotic Cells (%) [3]: 63% and 48%
Population Normal (%) [3]: 90% and 89%
Population Pyknosed Nuclei (%) [3]: 7% and 5%
Population Tubulin-Different-Phenotype (%) [3]: 53%
Total Cell Count [3]: 822 and 828
Population Apoptotic (%) [4]: 43% and 49%
Population Fragmented Nuclei (%) [4]: 5%
Population Healthy Nuclei (%) [4]: 85% and 84%
Population Hoechst High Intensity Objects (%) [4]: 5% and 9%
Population Membrane Permeable-Phenotype (%) [4]: 6% and 5%
Population Mitochondria Different-Phenotype (%) [4]: 34% and 30%
Population Mitotic Cells (%) [4]: 56% and 50%
Population Normal (%) [4]: 94% and 90%
Population Pyknosed Nuclei (%) [4]: 9% and 10%
Population Tubulin-Different-Phenotype (%) [4]: 95% and 94%
Total Cell Count [4]: 684 and 624
Population Apoptotic (%) [5]: 31% and 36%
Population Fragmented Nuclei (%) [5]: 16% and 14%
Population Healthy Nuclei (%) [5]: 80% and 82%
Population Hoechst High Intensity Objects (%) [5]: 16% and 14%
Population Membrane Permeable-Phenotype (%) [5]: 5% and 4%
Population Mitochondria Different-Phenotype (%) [5]: 2%
Population Mitotic Cells (%) [5]: 68% and 63%
Population Normal (%) [5]: 83% and 85%
Population Pyknosed Nuclei (%) [5]: 2% and 3%
Population Tubulin-Different-Phenotype (%) [5]: 42% and 49%
Total Cell Count [5]: 1341 and 1209
Population Apoptotic (%) [6]: 55% and 50%
Population Fragmented Nuclei (%) [6]: 8% and 7%
Population Healthy Nuclei (%) [6]: 84% and 83%
Population Hoechst High Intensity Objects (%) [6]: 10%
Population Membrane Permeable-Phenotype (%) [6]: 8%
Population Mitochondria Different-Phenotype (%) [6]: 15% and 18%
Population Mitotic Cells (%) [6]: 45% and 49%
Population Normal (%) [6]: 89%
Population Pyknosed Nuclei (%) [6]: 6% and 8%
Population Tubulin-Different-Phenotype (%) [6]: 87% and 85%
Total Cell Count [6]: 1065 and 859

CCOC(=O)Nc1cc(-c2ccc(C)c(NS(C)(=O)=O)c2)nn2c(C)nnc12
Population Apoptotic (%) [2]: 36% and 38% and 52% and 40%
Population Fragmented Nuclei (%) [2]: 2% and 3%
Population Healthy Nuclei (%) [2]: 78% and 74% and 75% and 79%
Population Hoechst High Intensity Objects (%) [2]: 4% and 3%
Population Membrane Permeable-Phenotype (%) [2]: 5% and 11% and 2%
Population Mitochondria Different-Phenotype (%) [2]: 15% and 28% and 21% and 20%
Population Mitotic Cells (%) [2]: 63% and 61% and 47% and 59%
Population Normal (%) [2]: 95% and 96%
Population Pyknosed Nuclei (%) [2]: 19% and 22% and 21% and 17%
Population Tubulin-Different-Phenotype (%) [2]: 56% and 71% and 58% and 55%
Total Cell Count [2]: 892 and 664 and 646 and 672
Population Apoptotic (%) [4]: 40% and 25% and 30% and 24%
Population Fragmented Nuclei (%) [4]: 3% and 4% and 2%
Population Healthy Nuclei (%) [4]: 82% and 86% and 84% and 85%
Population Hoechst High Intensity Objects (%) [4]: 5% and 4%
Population Membrane Permeable-Phenotype (%) [4]: 3% and 0% and 1%
Population Mitotic Cells (%) [4]: 59% and 75% and 69%
Population Normal (%) [4]: 94% and 95%
Population Pyknosed Nuclei (%) [4]: 13% and 9% and 12% and 10%
Population Tubulin-Different-Phenotype (%) [4]: 32% [middle of 4 runs]
Total Cell Count [4]: 755 and 1187 and 821 and 806
Population Apoptotic (%) [6]: 25% and 42% and 30% and 29%
Population Fragmented Nuclei (%) [6]: 9% and 5% and 7% and 6%
Population Healthy Nuclei (%) [6]: 83% and 79% and 80% and 82%
Population Hoechst High Intensity Objects (%) [6]: 5% and 9%
Population Membrane Permeable-Phenotype (%) [6]: 0% and 1%
Population Mitotic Cells (%) [6]: 75% and 57% and 69% and 70%
Population Normal (%) [6]: 94% and 90%
Population Pyknosed Nuclei (%) [6]: 7% and 15% and 11%
Total Cell Count [6]: 1217 and 690 and 964 and 833

O=C1NC(=NCc2cccs2)SC1=Cc1ccc2ncccc2c1
Population Apoptotic (%) [1]: 54% and 38%
Population Fragmented Nuclei (%) [1]: 6% and 4%
Population Healthy Nuclei (%) [1]: 78% and 85%
Population Hoechst High Intensity Objects (%) [1]: 8% and 7%
Population Membrane Permeable-Phenotype (%) [1]: 4% and 2%
Population Mitochondria Different-Phenotype (%) [1]: 15% and 9%
Population Mitotic Cells (%) [1]: 45% and 61%
Population Normal (%) [1]: 91% and 92%
Population Pyknosed Nuclei (%) [1]: 15% and 10%
Population Tubulin-Different-Phenotype (%) [1]: 46% and 45%
Total Cell Count [1]: 632 and 733
Population Apoptotic (%) [2]: 54% and 69%
Population Fragmented Nuclei (%) [2]: 1% and 2%
Population Healthy Nuclei (%) [2]: 90% and 92%
Population Hoechst High Intensity Objects (%) [2]: 3% and 6%
Population Membrane Permeable-Phenotype (%) [2]: 4%
Population Mitochondria Different-Phenotype (%) [2]: 21% and 19%
Population Mitotic Cells (%) [2]: 45% and 30%
Population Normal (%) [2]: 96% and 93%
Population Pyknosed Nuclei (%) [2]: 7% and 5%
Population Tubulin-Different-Phenotype (%) [2]: 78% and 72%
Total Cell Count [2]: 644 and 684
Population Apoptotic (%) [3]: 40% and 31%
Population Fragmented Nuclei (%) [3]: 6% and 4%
Population Healthy Nuclei (%) [3]: 84% and 89%
Population Hoechst High Intensity Objects (%) [3]: 8%
Population Membrane Permeable-Phenotype (%) [3]: 3% and 2%
Population Mitochondria Different-Phenotype (%) [3]: 3% and 5%
Population Mitotic Cells (%) [3]: 59% and 68%
Population Normal (%) [3]: 91%
Population Pyknosed Nuclei (%) [3]: 9% and 6%
Population Tubulin-Different-Phenotype (%) [3]: 19% and 30%
Total Cell Count [3]: 1066 and 1062
Population Apoptotic (%) [4]: 63% and 77%
Population Fragmented Nuclei (%) [4]: 2%
Population Healthy Nuclei (%) [4]: 91% and 93%
Population Hoechst High Intensity Objects (%) [4]: 6% and 5%
Population Membrane Permeable-Phenotype (%) [4]: 2% and 1%
Population Mitochondria Different-Phenotype (%) [4]: 9% and 12%
Population Mitotic Cells (%) [4]: 36% and 22%
Population Normal (%) [4]: 93% and 94%
Population Pyknosed Nuclei (%) [4]: 5% and 4%
Population Tubulin-Different-Phenotype (%) [4]: 57% and 55%
Total Cell Count [4]: 699 and 690
Population Apoptotic (%) [5]: 14% and 11%
Population Fragmented Nuclei (%) [5]: 16% and 10%
Population Healthy Nuclei (%) [5]: 80% and 86%
Population Hoechst High Intensity Objects (%) [5]: 9% and 10%
Population Membrane Permeable-Phenotype (%) [5]: 5%
Population Mitochondria Different-Phenotype (%) [5]: 0% and 1%
Population Mitotic Cells (%) [5]: 85% and 88%
Population Normal (%) [5]: 90% and 89%
Population Pyknosed Nuclei (%) [5]: 3%
Population Tubulin-Different-Phenotype (%) [5]: 9% and 14%
Total Cell Count [5]: 2821 and 2321
Population Apoptotic (%) [6]: 45% and 59%
Population Fragmented Nuclei (%) [6]: 8% and 7%
Population Healthy Nuclei (%) [6]: 87% and 89%
Population Hoechst High Intensity Objects (%) [6]: 8% and 7%
Population Membrane Permeable-Phenotype (%) [6]: 2% and 0%
Population Mitochondria Different-Phenotype (%) [6]: 3% and 5%
Population Mitotic Cells (%) [6]: 54% and 40%
Population Normal (%) [6]: 91% and 92%
Population Pyknosed Nuclei (%) [6]: 3%
Population Tubulin-Different-Phenotype (%) [6]: 21% and 26%
Total Cell Count [6]: 740 and 737

CCN(CC)C/C=C/C(=O)Nc1cc2c(Nc3ccc(F)c(Cl)c3)ncnc2cc1OCC1CC1
Population Apoptotic (%) [1]: 61% and 46%
Population Fragmented Nuclei (%) [1]: 3% and 4%
Population Healthy Nuclei (%) [1]: 79%
Population Hoechst High Intensity Objects (%) [1]: 4% and 7%
Population Membrane Permeable-Phenotype (%) [1]: 6% and 5%
Population Mitochondria Different-Phenotype (%) [1]: 26% and 30%
Population Mitotic Cells (%) [1]: 38% and 53%
Population Normal (%) [1]: 95% and 92%
Population Pyknosed Nuclei (%) [1]: 17% and 15%
Population Tubulin-Different-Phenotype (%) [1]: 81% and 90%
Total Cell Count [1]: 435 and 525
Population Apoptotic (%) [2]: 81% and 84%
Population Fragmented Nuclei (%) [2]: 1% and 6%
Population Healthy Nuclei (%) [2]: 68% and 69%
Population Hoechst High Intensity Objects (%) [2]: 8% and 6%
Population Membrane Permeable-Phenotype (%) [2]: 4% and 3%
Population Mitochondria Different-Phenotype (%) [2]: 76% and 83%
Population Mitotic Cells (%) [2]: 18% and 15%
Population Normal (%) [2]: 91% and 93%
Population Pyknosed Nuclei (%) [2]: 29% and 23%
Population Tubulin-Different-Phenotype (%) [2]: 84% and 78%
Total Cell Count [2]: 283 and 298
Population Apoptotic (%) [3]: 50%
Population Fragmented Nuclei (%) [3]: 5% and 6%
Population Healthy Nuclei (%) [3]: 81% and 84%
Population Hoechst High Intensity Objects (%) [3]: 6% and 9%
Population Membrane Permeable-Phenotype (%) [3]: 4% and 5%
Population Mitochondria Different-Phenotype (%) [3]: 14% and 19%
Population Mitotic Cells (%) [3]: 50% and 49%
Population Normal (%) [3]: 93% and 90%
Population Pyknosed Nuclei (%) [3]: 12% and 8%
Population Tubulin-Different-Phenotype (%) [3]: 59% and 72%
Total Cell Count [3]: 687 and 743
Population Apoptotic (%) [4]: 84% and 81%
Population Fragmented Nuclei (%) [4]: 2% and 4%
Population Healthy Nuclei (%) [4]: 47% and 45%
Population Hoechst High Intensity Objects (%) [4]: 10%
Population Membrane Permeable-Phenotype (%) [4]: 2% and 1%
Population Mitochondria Different-Phenotype (%) [4]: 92% and 93%
Population Mitotic Cells (%) [4]: 15% and 18%
Population Normal (%) [4]: 89%
Population Pyknosed Nuclei (%) [4]: 49%
Population Tubulin-Different-Phenotype (%) [4]: 88% and 77%
Total Cell Count [4]: 274 and 323
Population Apoptotic (%) [5]: 30%
Population Fragmented Nuclei (%) [5]: 9%
Population Healthy Nuclei (%) [5]: 84%
Population Hoechst High Intensity Objects (%) [5]: 9% and 7%
Population Membrane Permeable-Phenotype (%) [5]: 4% and 6%
Population Mitochondria Different-Phenotype (%) [5]: 5% and 2%
Population Mitotic Cells (%) [5]: 69%
Population Normal (%) [5]: 90% and 92%
Population Pyknosed Nuclei (%) [5]: 5% and 6%
Population Tubulin-Different-Phenotype (%) [5]: 53% and 34%
Total Cell Count [5]: 1264 and 1265
Population Apoptotic (%) [6]: 84% and 87%
Population Fragmented Nuclei (%) [6]: 7% and 11%
Population Healthy Nuclei (%) [6]: 32% and 33%
Population Hoechst High Intensity Objects (%) [6]: 8% and 15%
Population Membrane Permeable-Phenotype (%) [6]: 5% and 2%
Population Mitochondria Different-Phenotype (%) [6]: 87% and 94%
Population Mitotic Cells (%) [6]: 15% and 12%
Population Normal (%) [6]: 91% and 84%
Population Pyknosed Nuclei (%) [6]: 59% and 55%
Population Tubulin-Different-Phenotype (%) [6]: 84% and 80%
Total Cell Count [6]: 396 and 360
